Source: paper PMC7408314 (Inorganic chemistry, 2020)

Tests used:
[1] = [L] = 10 μM, [M] = 1 μM, pH = 7.4; cited from earlier work
[2] = target: PSMA on PC3-PIP (PSMA+) cells (Homo sapiens, UniProt Q04609); assay: Receptor saturation binding assay on prostate cancer cells; details: 2 h incubation
[3] = protonated tertiary amine in the pyridyl backbone; cited from earlier work
[4] = cited from earlier work
[5] = cited from earlier work; remark: listed apart in the source
[6] = cited from earlier work; remark: listed apart in the source
[7] = tested on: PC3-PIP (PSMA+) and PC3-Flu (PSMA−) tumor-bearing nude mice; details: 7.4 vs 74 GBq/μmol
[8] = In vitro mouse serum challenge; assay type: in vitro ADME; details: 37 °C, at least six half-lives of scandium-44 (24 h)
Summary of the method: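 Scandium-44-labelled complex (free chelator or its PSMA-617 conjugate, labelled at ambient temperature in 0.5 M NH₄OAc) mixed with an equal volume of mouse serum and held at 37 °C. Aliquots taken at 0.5, 4, 8 and 24 h, run on iTLC-SA in 0.4 M sodium citrate pH 4.5 beside free ⁴⁴Sc-in-serum control. Intact fraction calculated from baseline versus solvent-front peak areas.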

in vivo = details: male, nude, mouse, tumor (PSMA+, PC3-PIP), intravenous, total radioactivity, tumor retention

PSMA on PC3-PIP (PSMA+) cells, sequence (Q04609 whole entry): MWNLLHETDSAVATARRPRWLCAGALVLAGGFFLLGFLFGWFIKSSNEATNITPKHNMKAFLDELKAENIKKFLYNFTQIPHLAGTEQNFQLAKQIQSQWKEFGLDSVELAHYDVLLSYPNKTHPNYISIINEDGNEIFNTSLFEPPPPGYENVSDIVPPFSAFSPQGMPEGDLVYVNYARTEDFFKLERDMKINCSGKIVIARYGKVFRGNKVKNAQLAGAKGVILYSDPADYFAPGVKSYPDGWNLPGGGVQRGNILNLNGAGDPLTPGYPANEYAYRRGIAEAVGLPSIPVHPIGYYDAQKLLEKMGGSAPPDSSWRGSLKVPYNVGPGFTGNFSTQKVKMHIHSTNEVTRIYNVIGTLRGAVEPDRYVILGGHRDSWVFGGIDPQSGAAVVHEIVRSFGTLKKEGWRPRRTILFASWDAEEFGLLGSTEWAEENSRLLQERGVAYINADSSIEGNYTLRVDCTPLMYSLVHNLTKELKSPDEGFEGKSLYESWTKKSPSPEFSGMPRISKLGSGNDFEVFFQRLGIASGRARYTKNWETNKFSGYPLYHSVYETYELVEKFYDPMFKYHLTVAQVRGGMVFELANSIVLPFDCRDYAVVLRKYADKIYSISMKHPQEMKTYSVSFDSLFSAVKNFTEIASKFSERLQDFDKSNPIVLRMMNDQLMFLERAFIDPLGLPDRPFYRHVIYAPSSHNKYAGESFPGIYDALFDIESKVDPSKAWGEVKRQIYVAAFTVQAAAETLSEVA

## CC1(N(CC(=O)O)CC(=O)O)CN(CC(=O)O)CCN(CC(=O)O)C1 [AAZTA, 6-[bis(hydroxycarbonyl-methyl)amino]-1,4-bis-(hydroxycarbonylmethyl)-6-methylperhydro-1,4-diaze-pine]
[1]
  pSc (pM), −log [M]free: 24.7

## O=C(O)CN1CCN(CC(=O)O)CCN(CC(=O)O)CCN(CC(=O)O)CC1 [DOTA, 1,4,7,10-tetraazacyclododecane-1,4,7,10-tetraacetic acid]
[1]
  pSc (pM), −log [M]free: 23.9

## O=C(O)CC[C@H](NC(=O)N[C@@H](CCCCNC(=O)[C@H](Cc1ccc2ccccc2c1)NC(=O)[C@H]1CC[C@H](CNC(=O)CCCCCCOc2cc(CN(CC(=O)O)Cc3cccc(C(=O)O)n3)nc(CN(CC(=O)O)Cc3cccc(C(=O)O)n3)c2)CC1)C(=O)O)C(=O)O [H4pypa-C7-PSMA617]
[2]
  Bmax: 7.84 ± 0.37 fmol/mg

## O=C(O)CN(Cc1cccc(CN(CC(=O)O)Cc2cccc(C(=O)O)n2)n1)Cc1cccc(C(=O)O)n1 [H4pypa]
[3]
  highest pKa: 7.78
[4]
  complex stability pM with Lu^3+: 22.6
[5]
  complex stability pM with La^3+: 19.9
[6]
  complex stability pM with In^3+: 30.5

## O=C(O)CC[C@H](NC(=O)N[C@@H](CCCCNC(=O)[C@H](Cc1ccc2ccccc2c1)NC(=O)[C@H]1CC[C@H](CNC(=O)CCCCCCOc2cc(CN(CC(=O)O)Cc3cccc(C(=O)O)n3)nc(CN(CC(=O)O)Cc3cccc(C(=O)O)n3)c2)CC1)C(=O)O)C(=O)O [[^44Sc][Sc(pypa-C7-PSMA617)], metal not drawn]
[7]
  effect of lower apparent molar activity on kidney accumulation: brought down the kidney accumulation by more than half
[8]
  transchelation in mouse serum: < 1%
In vivo; after about four half-lives of scandium-44, 7.4 GBq/μmol
  tissue uptake: 14.9 ± 1.7 %ID/g
In vivo; after about four half-lives of scandium-44, 74 GBq/μmol
  tissue uptake: 20 ± 0.6 %ID/g
